Activity calls are given as the source filed them. The rule behind the calls is not given here.
How the values were obtained:
Rattus norvegicus [1] = assay: In vivo antagonist activity at androgen receptor in immature Sprague-Dawley rat prostate weight model assessed as testosterone propionate-induced weight of seminal vesicles over full body weight at 1 mg/kg, po qd administered for 4 days; format: functional; design: scale not given: the % may be the effect or the level left
In short: (§1)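 Immature rat prostate weight PK/PD model. Oral dosing once daily at 1 or 10 mg/kg for 4 days. Seminal vesicle weight expressed as % of full body weight, n=3, scaled so testosterone-treated control = 100% and sham = 10%.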

Androgen receptor [2] = molecular target: T1, Androgen receptor (Homo sapiens, UniProt P10275); assay: Displacement of [3H]-DHT from androgen receptor in human MDA-MB-453 cells after 90 mins by TopCount analysis; format: cell-based
T1 sequence (P10275 whole entry): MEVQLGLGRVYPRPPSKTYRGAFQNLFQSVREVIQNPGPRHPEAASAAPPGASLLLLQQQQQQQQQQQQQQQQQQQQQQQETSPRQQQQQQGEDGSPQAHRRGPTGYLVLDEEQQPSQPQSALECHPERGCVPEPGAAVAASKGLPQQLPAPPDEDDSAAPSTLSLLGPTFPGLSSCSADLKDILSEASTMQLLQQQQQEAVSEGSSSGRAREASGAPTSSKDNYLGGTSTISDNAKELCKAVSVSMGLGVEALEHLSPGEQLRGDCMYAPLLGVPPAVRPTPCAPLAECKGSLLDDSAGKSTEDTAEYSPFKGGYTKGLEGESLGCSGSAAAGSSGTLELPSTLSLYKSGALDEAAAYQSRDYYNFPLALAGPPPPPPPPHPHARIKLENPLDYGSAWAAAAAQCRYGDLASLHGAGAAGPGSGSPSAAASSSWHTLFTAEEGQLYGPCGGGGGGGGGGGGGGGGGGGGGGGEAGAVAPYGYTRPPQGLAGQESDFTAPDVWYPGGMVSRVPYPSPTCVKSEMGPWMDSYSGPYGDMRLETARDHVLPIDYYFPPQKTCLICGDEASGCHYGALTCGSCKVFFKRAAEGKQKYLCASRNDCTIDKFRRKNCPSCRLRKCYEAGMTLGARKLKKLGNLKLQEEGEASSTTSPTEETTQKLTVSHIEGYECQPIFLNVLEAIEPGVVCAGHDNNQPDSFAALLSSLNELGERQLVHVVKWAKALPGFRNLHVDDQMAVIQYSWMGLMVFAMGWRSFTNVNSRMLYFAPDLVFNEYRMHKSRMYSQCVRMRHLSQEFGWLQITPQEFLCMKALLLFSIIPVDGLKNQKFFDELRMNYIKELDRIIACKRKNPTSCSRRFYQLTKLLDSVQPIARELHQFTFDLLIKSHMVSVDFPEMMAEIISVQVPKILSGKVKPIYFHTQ

Androgen receptor [3] = molecular target: T1, Androgen receptor; assay: Antagonist activity at androgen receptor in human MDA-MB-453 cells assessed as inhibition of DHT-induced PSA expression by alkaline phosphatase reporter gene assay; format: cell-based
[4] = Plasma concentration in immature Sprague-Dawley rat prostate weight model at 1 mg/kg, po qd administered for 4 days measured 2 hrs post last dose on day 4; format: ADME, organism-based
In short: (§2)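 Immature rat prostate weight model, oral dosing once daily at 1 or 10 mg/kg for 4 days. Plasma drug concentration (µM) measured 2 hours post-dose on day 4, n=3.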

Rattus norvegicus [5] = assay: In vivo antagonist activity at androgen receptor in immature Sprague-Dawley rat prostate weight model assessed as testosterone propionate-induced weight of seminal vesicles over full body weight at 10 mg/kg, po qd administered for 4 days; format: functional; design: scale not given: the % may be the effect or the level left; in short: as §1
[6] = Plasma concentration in immature Sprague-Dawley rat prostate weight model at 10 mg/kg, po qd administered for 4 days measured 2 hrs post last dose on day 4; format: ADME, organism-based; in short: as §2
[7] = Protein binding in mouse serum; format: ADME, cell-free; details: read-out: PB
CWR22 [8] = assay: Antitumor activity against human CWR22 cells in Balb/c athymic (nu/nu) mouse CWR22-BMSLD1 prostate cancer xenograft model assessed as tumor growth inhibition at 150 mg/kg, po qd administered for 35 days measured from day 10 to 35 during compound dosing; format: functional, organism-based
In short: (§3)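 CWR22-BMSLD1 human prostate cancer xenograft. Oral once-daily dosing at 90 mg/kg for 45 days, or at 150 mg/kg for 35 days, with a vehicle group. Median tumor volume (mm3) tracked against days post implant.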

CWR22 [9] = assay: Antitumor activity against human CWR22 cells in Balb/c athymic (nu/nu) mouse CWR22-BMSLD1 prostate cancer xenograft model assessed as tumor growth inhibition at 150 mg/kg, po qd measured for 10 days during compound dosing; format: functional, organism-based; in short: as §3

SMILES | Activity (Rattus norvegicus [1]) [%] | Ki (Androgen receptor [2]) [nM] | IC50 (Androgen receptor [3]) [nM] | concentration at 2 h [4] [nM] | Activity (Rattus norvegicus [5]) [%] | concentration at 2 h [6] [nM] | fraction unbound [7] | TGI (CWR22 [8]) | TGI (CWR22 [9])
C[C@]12O[C@@](C)(C[C@H]1N)[C@H]1C(=O)N(c3ccc(C#N)c(C(F)(F)F)c3)C(=O)[C@H]12 | 89 | 31 | 60 | 80 | 89 | 480 |  |  | 
C[C@]12O[C@@](C)(C[C@H]1NS(=O)(=O)c1cccnc1)[C@H]1C(=O)N(c3ccc(C#N)c(C(F)(F)F)c3)C(=O)[C@H]12 | 44 | 2 | 7 | 50 | 23 | 520 |  |  | 
C[C@]12O[C@@](C)(C[C@H]1NS(=O)(=O)c1ccccc1)[C@H]1C(=O)N(c3ccc(C#N)c(C(F)(F)F)c3)C(=O)[C@H]12 | 63 | 10 | 1 | 230 | 31 | 2400 |  |  | 
C[C@]12O[C@@](C)(C[C@H]1NS(C)(=O)=O)[C@H]1C(=O)N(c3ccc(C#N)c(C(F)(F)F)c3)C(=O)[C@H]12 | 64 | 12 | 20 | 290 | 26 | 4000 |  |  | 
C[C@]12O[C@@](C)(C[C@H]1NS(=O)(=O)c1ccccc1F)[C@H]1C(=O)N(c3ccc(C#N)c(C(F)(F)F)c3)C(=O)[C@H]12 | 56 | 1 | 10 | 160 | 24 | 1900 |  |  | 
C[C@]12O[C@@](C)(C[C@H]1C(=O)O)[C@H]1C(=O)N(c3ccc(C#N)c(C(F)(F)F)c3)C(=O)[C@H]12 |  | 1600 | > 5000 |  |  |  |  |  | 
CNS(=O)(=O)N[C@@H]1C[C@]2(C)O[C@]1(C)[C@@H]1C(=O)N(c3ccc(C#N)c(C(F)(F)F)c3)C(=O)[C@@H]12 | 89 | 50 | 34 | 10 | 36 | 230 |  |  | 
CC(C)NC(=O)N[C@@H]1C[C@]2(C)O[C@]1(C)[C@@H]1C(=O)N(c3ccc(C#N)c(C(F)(F)F)c3)C(=O)[C@@H]12 | 115 | 31 | 60 | 8300 | 56 | 60000 | < 0.01 |  | 
CC12C[C@H](O)[C@](C)(O1)[C@@H]1C(=O)N(c3ccc(C#N)c(I)c3)C(=O)[C@@H]12 (single isomer, unassigned) |  | 8 | 10 |  |  |  |  |  | 
CCC(=O)N[C@@H]1C[C@]2(C)O[C@]1(C)[C@@H]1C(=O)N(c3ccc(C#N)c(C(F)(F)F)c3)C(=O)[C@@H]12 | 87 | 3 | 23 | 24000 | 34 | 190000 | < 0.01 |  | 
CC(O)(CS(=O)(=O)c1ccc(F)cc1)C(=O)Nc1ccc(C#N)c(C(F)(F)F)c1 (stereo not drawn) [BICALUTAMIDE] | 69 |  |  | 2300 | 41 | 9500 |  | inactive | Active
CC(C)OC(=O)[C@@H]1C[C@]2(C)O[C@]1(C)[C@@H]1C(=O)N(c3ccc(C#N)c(C(F)(F)F)c3)C(=O)[C@@H]12 |  | 23 | 22 |  |  |  |  |  | 
CN(C(=O)[C@@H]1C[C@]2(C)O[C@]1(C)[C@@H]1C(=O)N(c3ccc(C#N)c(C(F)(F)F)c3)C(=O)[C@@H]12)c1ccccc1 | 88 | 50 | 34 | 1800 | 43 | 12000 |  |  | 
